We go through 18 compounds from PubChem BioAssay.

The nature of assay [1]: S. cerevisiae growth inhibition in permissive medium (OD615), pilot counter-assay for S. cerevisiae lifespan shortening project, permissive growth control (AID 705;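 active = growth inhibition above 25% in both replicates, a cutoff set 3 SD above the mean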). Particulars: OD615, 24 h, at 10 µM, hits give high values. The procedure, abridged:
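Test system: Saccharomyces cerevisiae strain carrying genetically modified DeaD replicative-lifespan system; buffer or medium: SC raffinose/galactose permissive medium; dosing: one dose 10 µM, DMSO 0.25% final; times: 24 h exposure, 30 °C; measured by: OD at 615 nm; read-out basis: growth inhibition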

The nature of assay [2]: S. cerevisiae growth inhibition in restrictive medium, OD615, pilot screen, restrictive growth control, yeast lifespan reduction project (AID 706;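 active = growth inhibition above a set limit, 3 SD over mean compound inhibition, in both replicates, cut at about 43% in these data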;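 also: modified DeaD lifespan yeast strain shifted to restrictive glucose medium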). As to conditions: OD615, 48 h, at 10 µM, hits give high values. The procedure, abridged: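 material = engineered S. cerevisiae DeaD strain | buffer or medium = glucose-based CSMM-D restrictive medium | dosing = one concentration, 10 µM final, 0.25% DMSO | schedule = 4 h pre-growth plus 48 h compound exposure, 30 °C | detection = OD615 absorbance reading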

Assay [3] can be described thus: doxorubicin toxicity protection in MRP-1 cells – H69AR cells, CellTiter-Glo, duplicate, MRP-1 activator project, pilot screen (AID 807;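 active = viability increase at or above a cutoff of the median across tested compounds plus 3 SD, cut at about 8.5% in these data, passing the limit was not always enough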;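 also: compound pretreatment 18-22 h then 72 h combined with doxorubicin; 0% = doxorubicin alone and 100% = vehicle without doxorubicin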). As to conditions: H69AR viability with doxorubicin, CellTiter-Glo luminescence; at 10 µM; hits give high values. (ATP-based viability assays read luminescence as a measure of living cells.)
A short description of assay [4]: viability of HCT116 without oncogenic beta-catenin – human colon tumor cells, pilot screen (AID 823;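 active = cell viability at or below a set limit in both duplicate runs, the limit being the all-compound median minus 4 SD, cut at about 23% in these data, passing the limit was not always enough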;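 also: 0% = wells killed by 20 µM Hyamine and 100% = untreated DMSO cell wells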). Particulars: HCT116 beta-catenin knockout viability, CellTiter-Glo, 60 h; at 10 µM; hits give low values.
Assay [5] is described as follows: viability of PTEN-null HCT116 cells – cell-based, HCT116 clonal line, CellTiter-Glo, pilot screen (AID 824).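 Also: 0% = 20 µM Hyamine control and 100% = vehicle cell control.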 As to conditions: HCT116 PTEN-deleted viability, 60 h, at 10 µM, hits give low values.
A short description of assay [6]: RAM pathway blockade in budding yeast – dse1pr::URA3 reporter, 5-FOA selection, pilot screen (AID 869;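 active = inhibition over a set limit, the all-compound mean plus 3 SD, in both replicate runs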;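 also: 0% = DMSO wells with no growth and 100% = 10 µM 1-NA-PP1 with full growth; RAM network block rescues cells from 5-FOA so hits raise OD615 growth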). As to conditions: S. cerevisiae dse1pr::URA3 5-FOA growth, OD615, 2 d; at 10 µM; hits give high values; strain carries analog-sensitive mutant Cbk1 kinase.
A short description of assay [7]: RAM signaling pathway blockade in yeast – S. cerevisiae, Pdr1DBD-CYC8 efflux-inhibited sensitized strain, primary screen (AID 1298;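 active = RAM network inhibition above 8.4% in each of two replicates, 3 SD over the compound average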;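 also: 0% = DMSO untreated cells without growth and 100% = 10 µM 1-NA-PP1 full growth; higher means more yeast growth rescued from 5-FOA killing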). Particulars: S. cerevisiae cbk1-as DSE1-URA3 strain, 5-FOA growth OD615, 2 d; at 50 µM; hits give high values.

A word on the viability: it is a read-out of living cells in per cent, often relative to untreated cells. The term inhibition denotes the drop in the measured response relative to a control, in per cent.

Unmarked numbers belong to inactive results. Inconclusive results are not listed. Active and inactive are the calls of the source.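 The calls were made as follows, unless noted: active = viability at or below 27.92% in each of two runs, the all-compound median minus 4 SD; inconclusive = no clear call, values can overlap the other calls; inactive = the rest.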

Take `Nc1nnc(CCc2ccccc2)s1`: the growth inhibition in assay [1] is -1.91%; in assay [2], 8.1%. Also, the viability increase in assay [3] is 0.12%. Further, the viability in assay [4] was 96.2%; in assay [5], 98.9%. Besides, in assay [6], the inhibition was 1.77%. Further, the RAM network inhibition in assay [7] is 0.62%.

As to `COc1cccc(N2CCN(c3ncnc4c3cnn4-c3ccc(C)cc3C)CC2)c1`, the growth inhibition in assay [1] was 4.2%; in assay [2], 3.35%. In addition, in assay [3], the viability increase was -8.59%. The figures for the viability in assay [4] and in assay [5] were 7.71% (active) and 10.3% (active), respectively. The inhibition in assay [6] was 1.66%. Further, in assay [7], the RAM network inhibition is 8.39%.

Turning to `O=C(CSc1nnc2sc3ccccc3n12)NCc1ccc2c(c1)OCO2`, the growth inhibition in assay [1] is 1.77%; in assay [2], 20.7%. In addition, in assay [3], the viability increase was -1.52%. The viability in assay [4] is 104%; in assay [5], 101%. For the same compound, in assay [6], the inhibition is 0.245%. Besides, in assay [7], the RAM network inhibition was 4.54%.

For the compound `CCc1nnc(NC(=O)c2ccc(S(=O)(=O)N3CCOCC3)cc2)s1`, the values for the growth inhibition in assay [1] and in assay [2] were -10.4% and -20.2%, respectively. Besides, the viability increase in assay [3] is -1.63%. For the same compound, the results for the viability in assay [4] and in assay [5] were 105% and 94.6%, respectively. In addition, the inhibition in assay [6] was 1.92%. The RAM network inhibition in assay [7] was 9.48%.

Consider `Cc1nc2ccccc2c2oc(C(=O)NCCN3CCN(C)CC3)cc12`, for which the growth inhibition was -12.1% in assay [1] and -15.1% in assay [2]. Moreover, the viability increase in assay [3] is -1.69%. Besides, the viability in assay [4] was 89.4%; in assay [5] it was 98.8%. Moreover, the inhibition in assay [6] is 1.64%. In addition, the RAM network inhibition in assay [7] was 3.28%.

Regarding `Clc1ccc(NCn2cncn2)nc1`, the growth inhibition was 12.6% in assay [1] and 7.94% in assay [2]. In addition, the viability increase in assay [3] is -1.55%. Further, the viability was 96.5% in assay [4] and 93.5% in assay [5]. The inhibition in assay [6] was 2.67%. For the same compound, the RAM network inhibition in assay [7] was 3.18%.

With `NC(=O)C1CCN(C(=O)c2cc3ccccn3n2)CC1`, the growth inhibition in assay [1] is 0.24%; in assay [2], -0.18%. In addition, the viability increase in assay [3] was -0.34%. Further, the figures for the viability in assay [4] and in assay [5] were 103% and 98.2%, respectively. In addition, in assay [6], the inhibition is 0.505%. Also, the RAM network inhibition in assay [7] was 1.35%.

Turning to `Cc1ccc2c(c1)c1c(n2CC(O)CNC(CO)(CO)CO)CCCC1` (stereo unspecified), the growth inhibition in assay [1] is -2.98%; in assay [2], -11.3%. Further, in assay [3], the viability increase was -1.14%. Moreover, the figures for the viability in assay [4] and in assay [5] were 94.9% and 90.8%, respectively. Besides, the inhibition in assay [6] was 0.175%. In assay [7], the RAM network inhibition was -0.57%.

Consider `O=C(CCc1nc2ccccc2[nH]1)N1CCc2ccccc2C1`, for which the growth inhibition in assay [1] was -11.6%; in assay [2], -12.5%. The viability increase in assay [3] is -1.86%. Besides, the viability in assay [4] was 104%; in assay [5] it was 94.8%. Also, in assay [6], the inhibition is 0.94%. Also, in assay [7], the RAM network inhibition was 1.76%.

Consider `Cn1c(C(=O)NCCCN2CCOCC2)cc2c(=O)n(C)c3ccccc3c21`, for which the results for the growth inhibition in assay [1] and in assay [2] were 0.23% and -0.345%, respectively. Besides, the viability increase in assay [3] was -4.09%. For the same compound, the viability was 100% in assay [4] and 91.5% in assay [5]. Moreover, the inhibition in assay [6] is 1.67%. Also, the RAM network inhibition in assay [7] was -0.72%.

As to `CCN(C(=O)COC(=O)C(Cc1ccccc1)N1C(=O)c2ccccc2C1=O)C1CCS(=O)(=O)C1` (stereo unspecified), the growth inhibition is -4.4% in assay [1] and -18.5% in assay [2]. In assay [3], the viability increase was 0.46%. Besides, the viability is 97.4% in assay [4] and 99.5% in assay [5]. Further, in assay [6], the inhibition is 0.495%. Further, the RAM network inhibition in assay [7] was 2.8%.

In the case of `COc1cccc(-c2nc(CS(=O)(=O)CC(=O)NCCC(C)C)c(C)o2)c1`, the growth inhibition in assay [1] is 3.72%; in assay [2], 7.53%. Besides, the viability increase in assay [3] is 0.8%. The figures for the viability in assay [4] and in assay [5] were 94% and 89.1%, respectively. Also, the inhibition in assay [6] was 0.36%. Also, in assay [7], the RAM network inhibition was 1.13%.

As for `C=CCSc1nc2c(c(=O)[nH]c(=O)n2C)n1Cc1ccc(C)cc1`, the growth inhibition in assay [1] was -12.1%; in assay [2] it was -7.22%. Also, the viability increase in assay [3] is -3.38%. Moreover, the viability in assay [4] is 90.1%; in assay [5], 86.4%. Moreover, the inhibition in assay [6] is 2.6%. The RAM network inhibition in assay [7] is 7.02%.

As for `COc1cc(NS(=O)(=O)c2ccc(NC(=O)C34CC5CC(CC(C5)C3)C4)cc2)ncn1`, the growth inhibition is -0.475% in assay [1] and -24.6% in assay [2]. Also, the viability increase in assay [3] is -1.47%. Also, the values for the viability in assay [4] and in assay [5] were 98.1% and 91.9%, respectively. In addition, in assay [6], the inhibition is 2.73%. For the same compound, the RAM network inhibition in assay [7] is 8.43%.

With `CCOC(=O)c1c(C)oc2cc(Br)c(OC(C)C(=O)OCC)cc12` (stereo unspecified), the growth inhibition in assay [1] was -10.4%; in assay [2] it was -5.88%. In addition, the viability increase in assay [3] was -0.93%. For the same compound, the viability in assay [4] was 85.4%; in assay [5] it was 92%. The inhibition in assay [6] was 1.76%. Further, the RAM network inhibition in assay [7] is 0.98%.

With `O=c1cc(O)c2c(=O)n(-c3ccccc3)c3ccccc3c2o1`, the values for the growth inhibition in assay [1] and in assay [2] were 8.67% and 4.96%, respectively. In assay [3], the viability increase is -4.59%. Further, the results for the viability in assay [4] and in assay [5] were 98.3% and 87.1%, respectively. Also, the inhibition in assay [6] was 0.67%. The RAM network inhibition in assay [7] is 0.42%.

For `O=C(NCc1ccc2c(c1)OCO2)c1ccc(NC(=O)C2CCCO2)cc1` (stereo unspecified), the figures for the growth inhibition in assay [1] and in assay [2] were -11% and -20.2%, respectively. Besides, the viability increase in assay [3] is -2.17%. In addition, the values for the viability in assay [4] and in assay [5] were 102% and 103%, respectively. The inhibition in assay [6] is 3.76%. Besides, the RAM network inhibition in assay [7] is 4.81%.

Turning to `O=C(O)c1n[nH]c2ccccc12`, the growth inhibition in assay [1] is -1.77%; in assay [2], -21.2%. Also, the viability increase in assay [3] is -2.36%. In addition, the viability was 99.2% in assay [4] and 95.6% in assay [5]. For the same compound, in assay [6], the inhibition is 0.89%. Also, the RAM network inhibition in assay [7] is 0.16%.
